Consider 18 molecules from ChEMBL document CHEMBL1155975, “Pentacyclo-undecane derived cyclic tetra-amines: synthesis and evaluation as potent anti-tuberculosis agents” (Eur J Med Chem, 2009).

Values after ≈ are worked out from the molar mass of the structure shown. Where only a bound is given, the exact number is not on record here.

The term MIC denotes the least concentration at which growth counts as inhibited. Usually IC50 stands for the concentration needed to halve the response being measured. A high value points to a need for much substance.

The subject of experiment [1] is Mycobacterium tuberculosis. Description: Antimycobacterial activity against Mycobacterium tuberculosis H37Rv after 21 days by broth macrodilution method. The class given is functional. Conditions: 504 h. The procedure, abridged: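 Triplicate tubes of Middlebrook 7H9 broth with casitone, glycerol and 10% OADC; methanol-dissolved compounds diluted twofold, 128–0.125 µg/mL. Inoculum from log-phase H37Rv, adjusted to McFarland 1 and diluted to 1 × 10^5 CFU/mL, 500 µL per tube. Compound-free and solvent controls included. Aerobic incubation at 37 °C, tubes read macroscopically every 7 days to day 21 for MIC.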

Experiment [2] relates to Mycobacterium tuberculosis. Description: Antimycobacterial activity against Mycobacterium tuberculosis H37Rv infected in MDBK by BACTEC analysis. The format is functional. The procedure, abridged:
(§1)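 Radiometric BACTEC 460 TB. Cultures were grown at 37 °C with stirring, inoculated into BACTEC vials at OD ~0.16 and grown to GI 500 (±50) as the primary culture. Compounds were diluted in methanol to 8–0.03125 µg/mL final. GI was recorded every 24 h, and a daily ΔGI >10 counted as growth. Strains were H37Rv (ATCC 25618) and XDR strain X194.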

In experiment [3] the test system is Mycobacterium tuberculosis. Nature of the experiment: Antimycobacterial activity against Mycobacterium tuberculosis XDR infected in MDBK by BACTEC analysis. The format is functional. The gist of the method:
as §1

A short description of experiment [4]: Cytotoxicity against MDBK cells after 48 hrs by MTT assay. The class given is cell-based. Conditions: Bos taurus. The gist of the method: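 MDBK monolayers were grown in RPMI 1640 with 10% heat-inactivated FBS and pen/strep. Cells were seeded at 5 × 10^4 per well, settled 6 h, then exposed 42 h at 37 °C to compounds in 1% methanol diluted in media; the vehicle served as the 100% viability control. MTT was added for 3 h and formazan read at 570 nm. Runs were quintuplicate, repeated on two days; % cytotoxicity = 100 − (OD sample/OD control × 100).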

`OCCN(CCC12OC3(CCN(CCO)Cc4ccccc4)C4C5CC(C6C5C3C61)C42)Cc1ccccc1` (centres undefined) yielded an MIC in experiment [1] of 248 µM (≈ 128 µg/mL).
Take `C1CNCCN(CCC23OC4(CCN5CCCNCC5)C5C6CC(C7C6C4C72)C53)C1` (centres undefined): inhibition of growth in experiment [1] (MIC) required 155 µM (≈ 64 µg/mL). Compared with the last molecule, the MIC is about 1.6-fold lower.
In the case of `c1ccc(CNCCC23OC4(CCNCc5ccccn5)C5C6CC(C7C6C4C72)C53)nc1` (centres undefined), inhibition of growth in experiment [1] (MIC) required 298 µM (≈ 128 µg/mL).
Regarding `CC(C)=CCC/C(C)=C/CC/C(C)=C\CN1CCN(CCC23OC4(CCN5CCN(C/C=C(\C)CC/C=C(\C)CCC=C(C)C)CC5)C5C6CC(C7C6C4C72)C53)CC1` (centres undefined), the MIC in experiment [1] was 5.04 µM (≈ 4 µg/mL); in experiment [2], 0.32 µM (≈ 0.254 µg/mL); in experiment [3], 0.63 µM. Also, in experiment [4], the IC50 was 24 µM.
The corresponding values for `CC(C)=CCC/C(C)=C\CN1CCN(CCC23OC4(CCN5CCN(C/C=C(\C)CCC=C(C)C)CC5)C5C6CC(C7C6C4C72)C53)CC1` (centres undefined) are 6.09 µM (≈ 4 µg/mL), 0.76 µM (≈ 0.499 µg/mL), 1.52 µM and 30 µM.
Regarding `O=C(c1ccc([N+](=O)[O-])o1)N1CCN(CCC23OC4(CCN5CCN(C(=O)c6ccc([N+](=O)[O-])o6)CC5)C5C6CC(C7C6C4C72)C53)CC1` (centres undefined), the MIC is 24.1 µM (≈ 16 µg/mL) in experiment [1] and greater than 12.1 µM in experiment [2].
For the molecule `O=C(c1ccc([N+](=O)[O-])o1)N1CCCN(CCC23OC4(CCN5CCCN(C(=O)c6ccc([N+](=O)[O-])o6)CC5)C5C6CC(C7C6C4C72)C53)CC1` (centres undefined), the MIC was 23.2 µM (≈ 16 µg/mL) in experiment [1] and greater than 11.6 µM in experiment [2].
Molecule `c1ccc(CN2CCCN(CCC34OC5(CCN6CCCN(Cc7ccccc7)CC6)C6C7CC(C8C7C5C83)C64)CC2)cc1` (centres undefined) gave an MIC in experiment [1] of 108 µM (≈ 64.1 µg/mL).
With `CCCCCCCCCCN1CCN(CCC23OC4(CCN5CCN(CCCCCCCCCC)CC5)C5C6CC(C7C6C4C72)C53)CC1` (centres undefined), the MIC in experiment [3] turned out to be 0.75 µM. The molecule also had an IC50 in experiment [4] of 25 µM.
As to `O=C(c1ccccc1)N1CCN(CCC23OC4(CCN5CCN(C(=O)c6ccccc6)CC5)C5C6CC(C7C6C4C72)C53)CC1` (centres undefined), in experiment [1], inhibition of growth (MIC) required 216 µM (≈ 128 µg/mL).
`c1ccc(CN2CCN(CCC34OC5(CCN6CCN(Cc7ccccc7)CC6)C6C7CC(C8C7C5C83)C64)CC2)cc1` (centres undefined) gave a minimal inhibitory concentration (MIC) in experiment [1] of 113 µM (≈ 64 µg/mL). Compared with the last molecule, the MIC is about 1.9-fold lower.
`NCC[C@H](O)C(=O)N[C@@H]1C[C@H](N)[C@@H](O[C@H]2O[C@H](CN)[C@@H](O)[C@H](O)[C@H]2O)[C@H](O)[C@H]1O[C@H]1O[C@H](CO)[C@@H](O)[C@H](N)[C@H]1O` [AMIKACIN] came in with an MIC in experiment [3] greater than 5 µg/mL.
Regarding `CC[C@@H](CO)NCCN[C@@H](CC)CO` [ETHAMBUTOL], the results for the MIC in experiment [1] and in experiment [3] were 19.6 µM (≈ 4 µg/mL) and greater than 2.5 µg/mL, respectively.
With `NNC(=O)c1ccncc1` [ISONIAZID], the MIC in experiment [3] is greater than 0.2 µg/mL.
In experiment [3], `NC[C@H]1O[C@H](O[C@H]2[C@H](O)[C@@H](O[C@H]3O[C@H](CO)[C@@H](O)[C@H](N)[C@H]3O)[C@H](N)C[C@@H]2N)[C@H](O)[C@@H](O)[C@@H]1O` [KANAMYCIN] gave an MIC greater than 5 µg/mL.
Turning to `CC1COc2c(N3CCN(C)CC3)c(F)cc3c(=O)c(C(=O)O)cn1c23` (centres undefined) [OFLOXACIN], the MIC in experiment [3] is greater than 2 µg/mL.
For the molecule `CO[C@H]1/C=C/O[C@@]2(C)Oc3c(C)c(O)c4c(O)c(c(/C=N/N5CCN(C)CC5)c(O)c4c3C2=O)NC(=O)/C(C)=C\C=C\[C@H](C)[C@H](O)[C@@H](C)[C@@H](O)[C@@H](C)[C@H](OC(C)=O)[C@@H]1C` [RIFAMPIN], the minimal inhibitory concentration (MIC) in experiment [3] is greater than 1 µg/mL.
In turn, `CC(C)=CCC/C(C)=C/CNCCNC1C2CC3CC(C2)CC1C3` (centres undefined) [SQ109] registered an MIC in experiment [2] of 0.63 µM (≈ 0.208 µg/mL). In addition, the half-maximal inhibitory concentration (IC50) in experiment [4] stood at 26 µM.
